Measurements as given in article PMC6331719 (The EMBO Journal, 2018).
Square brackets hold non-standard residues; d marks the D form. Ends that are not written are not given here. Peptide text beside a SMILES is read from it. * marks the point of attachment. DON = [N-]=[N+]=CC(=O)CC[C@H](N)C(=O)O; Cbz = O=C(OCc1ccccc1)*

What was measured:
TG2 and CFTR = assay: Co-immunoprecipitation of TG2 and CFTR, Caco-2 cells; format: cell-based, human; conditions: Caco-2, pre-treatment
TG2 = TG2 activity and TG2-catalysed crosslinking in Caco-2 cells; format: cell-based, human; conditions: Caco-2, Z-DON or TG2 siRNA
NBD1 = NBD1 (Homo sapiens, UniProt P13569, F429S/F494N/Q637R); assay: NBD1 ATPase activity; format: biochemical
Caco‐2 and T84 cells = assay: Cell viability of Caco-2 / T84 cells; format: cell-based, human; conditions: 3 h
CFTR (Caco‐2 cells) = assay: Ussing chamber, CFTR-dependent Cl- secretion in Caco-2 cells; format: cell-based, human; conditions: for Effect on forskolin-inducible chloride current: Caco-2 or T84, 3 h, peptides 20 μg/ml, PT gliadin 500 μg/ml
Method in brief: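 Caco-2 or T84 monolayers grown on 0.4-μm Transwells to 800–1,200 Ω cm2, then mounted in Ussing chambers. Ringer both sides, 37°C, gassed with 95% O2/5% CO2. Cells pretreated 3 h with peptides (20 μg/ml) or PT gliadin (500 μg/ml), or given bath peptides (100 μM, 3–5 min) after 100 μM amiloride. VX-770 10 μM for 5 min. Forskolin 20 μM; peak CFTRinh172-sensitive Isc.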

[1] = test system: recombinant human NBD1 (rhNBD1); assay: Surface plasmon resonance, rhNBD1; format: binding; conditions: CM5 chip, 20°C, HEPES pH 7.4, 2 mM ATP, 5 mM MgCl2; at least three independent experiments
Method in brief: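 NBD1 was recombinant human residues 389–678, immobilised by amine coupling to 2000 RU; a blank flow cell served as reference. Running buffer also contained 150 mM NaCl, 0.05% Tween-20 and 1 mM DTT, at a flow of 20 μl/min. Each run used three start-up buffer injections, a zero control, then a concentration series of peptide analyte.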

enterocytes / T cells = conditions: ref Maiuri et al, 2003; Meresse et al, 2009; Barone et al, 2014; cited from earlier work
celiac PBMC = assay: Caco-2 / celiac PBMC bidimensional co-culture, cytokine release; format: cell-based, human; conditions: lower compartment, celiac vs control PBMC
[2] = test system: CFTR (Caco-2 and T84 cells); assay: Iodide efflux by SPQ in intestinal epithelial cells; format: cell-based, human; conditions: forskolin stimulation, 20 μg/ml 3 h, n = 3
TG2 and NBD1 = assay: Blue native PAGE, peptide with TG2 and rhNBD1; format: binding, human; conditions: Ca2+-activated TG2, biotinylated peptide
Method in brief: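 Recombinant proteins and the indicated peptides were pre-incubated together at 4°C for 30 min in buffer. Samples were then run under native conditions to preserve peptide/protein complexes.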

CFTR = assay: Co-immunoprecipitation of CFTR with biotinylated peptide, Caco-2 cells; format: binding, human; conditions: Caco-2, biotinylated peptide, 1 h
[3] = target: wild‐type human NBD1[389–673], without any solubilizing mutations (human, UniProt P13569-1 389-673); assay: native gel or EMSA
Sequence of wild‐type human NBD1[389–673], without any solubilizing mutations (P13569 389-673, change not shown): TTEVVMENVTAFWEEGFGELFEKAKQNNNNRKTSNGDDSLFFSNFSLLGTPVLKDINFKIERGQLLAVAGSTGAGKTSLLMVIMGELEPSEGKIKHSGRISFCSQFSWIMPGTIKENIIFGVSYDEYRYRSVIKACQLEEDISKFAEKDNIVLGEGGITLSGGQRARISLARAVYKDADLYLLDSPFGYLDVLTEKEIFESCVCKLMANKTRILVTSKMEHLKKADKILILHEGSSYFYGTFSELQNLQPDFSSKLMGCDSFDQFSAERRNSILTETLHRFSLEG

Sequence of NBD1 (P13569 389-678 F429S/F494N/Q637R): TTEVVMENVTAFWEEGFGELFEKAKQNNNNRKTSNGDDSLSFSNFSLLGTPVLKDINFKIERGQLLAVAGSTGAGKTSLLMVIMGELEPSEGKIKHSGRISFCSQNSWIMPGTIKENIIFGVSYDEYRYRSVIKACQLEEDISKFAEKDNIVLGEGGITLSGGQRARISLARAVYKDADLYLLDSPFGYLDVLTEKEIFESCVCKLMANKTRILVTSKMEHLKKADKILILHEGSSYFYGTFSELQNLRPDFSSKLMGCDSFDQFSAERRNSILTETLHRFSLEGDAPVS

## CC(=O)OCOC(=O)CN(CC(=O)OCOC(C)=O)c1ccccc1OCCOc1ccccc1N(CC(=O)OCOC(C)=O)CC(=O)OCOC(C)=O [BAPTA‐AM]
TG2 and CFTR
  Prevention of P31–43-induced TG2–CFTR interaction: prevented

## COC(=O)[C@H](CC(C)C)NC(=O)[C@@H]1CCCN1C(=O)[C@@H](NC(=O)[C@H](CCC(=O)C=[N+]=[N-])NC(=O)OCc1ccccc1)C(C)C [Z‐DON] (Cbz-[DON]VPL-OMe)
TG2
  Inhibition of P31–43-induced glutamine-lysine bonds in CFTR immunoprecipitates: undetectable
TG2 and CFTR
  Prevention of P31–43-induced TG2–CFTR interaction: prevented

## LGQQQPFPPQQPY-NH2 [P31–43, LGQQQPFPPQQPY]
NBD1
  IC50: 55.1 µM
Caco‐2 and T84 cells
  Effect on cell viability: did not affect cell viability

## LQLQPFPQPQLPY PQPQLPYPQPQLPYPQPQPF [P33‐mer]
CFTR (Caco‐2 cells)
  Effect on forskolin-inducible chloride current: but not P57–68, P33‐mer or PGAV

## QLQPFPQPQLPY [P57–68]
[1]
  SPR binding to rhNBD1: failed to induce any signal
Enterocytes / T cells
  Enterocyte stress / T cell activation: activating T cells in the absence of any toxic effect on epithelial cells
Celiac PBMC
  IFN-γ production: but not the P57–68 or P31–43 alone
[2]
  Effect on rate of iodide efflux: not by P57–68 or PGAV
TG2 and NBD1
  Binding to TG2 and complex formation with NBD1: but not P57–68
CFTR (Caco‐2 cells)
  Effect on forskolin-inducible chloride current: but not P57–68, P33‐mer or PGAV

## LGQAAPFPPAAPY [4QA]
[1]
  SPR binding to rhNBD1: strongly reduced as compared to unmutated P31–43
CFTR
  Co-immunoprecipitation with CFTR: marginal interaction with CFTR protein
CFTR (Caco‐2 cells); Caco-2, 1 h
  Inhibition of CFTR function by modified peptide: largely unable to inhibit CFTR function

## GAVAAVGVVAGA [PGAV]
[2]
  Effect on rate of iodide efflux: not by P57–68 or PGAV
CFTR (Caco‐2 cells)
  Effect on forskolin-inducible chloride current: but not P57–68, P33‐mer or PGAV

B1: biotinylated P31–43 (peptide)
peptide: LGQQQPFPPQQPY
modifications: also: biotin tag, position not given here
[3]
  binding result: binds
